Measurements as given in ChEMBL document CHEMBL5136984, “Synthesis and antiproliferative activity of 6BrCaQ-TPP conjugates for targeting the mitochondrial heat shock protein TRAP1” (Eur J Med Chem, 2022).
pIC50: −log10 of the molar value. Calls of active or inactive are those of the source. No cut-off for these calls is given here.

Legend:
[1] = Drug localization in vesicle of human A549 cells at 2 uM measured after 4 hrs by MitoTracker Deep Red based confocal microscopic analysis; settings: a549, 4 h
HCT-116 [2] = assay: Cytotoxicity against human HCT-116 cells assessed as cell viability at 1 uM incubated for 72 hrs by MTT assay relative to control; type: functional; settings: read-out: Activity
Outline: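 MTT read-out after 72 h exposure; 2,500 cells/well seeded and treated 24 h later. MTT solution (5 mg/mL) added for 2 h, medium replaced by DMSO, absorbance at 570 nm corrected for cell-free blanks with compound. Untreated cells taken as 100% metabolic activity. Quadruplicate wells, experiment repeated at least three times.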

MDA-MB-231 [3] = assay: Cytotoxicity against human MDA-MB-231 cells assessed as cell growth inhibition incubated for 72 hrs by Celltiter Glo assay; type: functional, cell-based; settings: for pIC50: MDA-MB-231, 72 h; for GI50: MDA-MB-231, time 72 hrs
Outline: (§1)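 MDA-MB-231 cells exposed for 72 h; survival quantified by CellTiter Glo luminescence. GI50 = 50% growth inhibition; TGI = concentration at which final cell number equals the starting number; LC50 and IC50 also derived from the same curves.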

MDA-MB-231 [4] = assay: Cytotoxicity against human MDA-MB-231 cells assessed as induction of cell death incubated for 72 hrs by Celltiter Glo assay; type: functional; settings: read-out: LC50 (the source's name)
Outline: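 MDA-MB-231 cells were exposed to compounds for 72 h, and survival was quantified by CellTiter-Glo luminescence. From the curves, GI50 (50% growth inhibition), TGI (cell number equal to that at start), LC50 (end cell number 50% of start) and IC50 (50% inhibition of cell activity) were derived.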

MDA-MB-231 [5] = assay: Cytotoxicity against human MDA-MB-231 cells assessed as concentration required for complete tumor growth inhibition incubated for 72 hrs by Celltiter Glo assay; type: functional
Outline: as §1

HT-29 [6] = assay: Downregulation of HSP27 protein expression in human HT-29 cells at 0.1 to 0.5 uM incubated for 24 hrs by Western blot analysis; type: functional, cell-based; settings: dose 0.1-0.5 µM
Outline: (§2)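 HT-29 cells treated 24 h, lysed in RIPA with protease inhibitors 30 min on ice. 30 µg protein denatured at 95 °C with β-mercaptoethanol, run on 4–15% stain-free gels, transferred to PVDF. Blocked in 5% milk/TBS-Tween, primary antibody overnight at 4 °C, HRP secondary 1 h, ECL detection. Signals normalized to stain-free total protein. Blots in duplicate.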

HT-29 [7] = assay: Cytotoxicity against human HT-29 cells assessed as dead cells at 0.1 to 2 uM incubated for 72 hrs by trypan blue staining based optical microscopic analysis relative to control; type: functional; settings: dose 0.1-2 µM
Outline: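 HT-29 cells were grown in McCoy medium with 10% FBS and 2 mM L-glutamine at 37 °C under 5% CO2, seeded at 30,000 per well and treated 24 h later for 72 h. Cells were PBS-washed, trypsinized, mixed 1:1 with trypan blue, and viable and dead cells were counted by light microscopy. Each condition was run three times.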

HCT-116 [8] = assay: Cytotoxicity against human HCT-116 cells assessed as induction of cell death incubated for 72 hrs by MTT assay; type: functional; settings: read-out: LC50 (the source's name)
Outline: (§3)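 Cells were seeded at 2,500 per well and treated 24 h later for 72 h, with 4 replicates per condition and at least three independent experiments. MTT (5 mg/mL solution) was added for 2 h, then the medium was replaced by DMSO. Absorbance at 570 nm was blank-corrected using cell-free wells containing compound, and untreated cells were set as 100% metabolic activity.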

HT-29 [9] = assay: Downregulation of HSP70 protein expression in human HT-29 cells at 0.1 to 0.5 uM incubated for 24 hrs by Western blot analysis; type: functional, cell-based; settings: dose 0.1-0.5 µM
Outline: as §2

HT-29 [10] = assay: Downregulation of SDHB protein expression in human HT-29 cells incubated for 24 hrs by Western blot analysis; type: functional, cell-based; settings: dose 0.1-1 µM, DDE = dose-dependent effect
Outline: (§4)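 HT-29 cells exposed 24 h at 0.1, 0.5 and 1 µM; RIPA lysates, 30 µg protein on 4–15% stain-free SDS-PAGE, PVDF transfer. Anti-SDH-A (mouse, 1:500) or anti-SDH-B (rabbit, 1:250) overnight at 4 °C, HRP secondary, ECL. Densitometry normalized to stain-free total protein; duplicate blots.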

HT-29 [11] = assay: Downregulation of SDHA protein expression in human HT-29 cells incubated for 24 hrs by Western blot analysis; type: functional, cell-based; settings: dose 0.1-1 µM, DDE = dose-dependent effect
Outline: as §4

HT-29 [12] = assay: Cytotoxicity against human HT-29 cells assessed as inhibition of cell growth incubated for 72 hrs by MTT assay; type: functional, cell-based; settings: HT-29, 72 h
Outline: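 HT-29 cells (McCoy medium, 10% FBS, 2 mM glutamine) seeded at 2,500/well, treated 24 h later for 72 h. MTT (5 mg/mL solution) 2 h, formazan dissolved in DMSO, A570 corrected for cell-free blanks with compound. Untreated wells set as 100%. Quadruplicates, at least three independent experiments.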

HT-29 [13] = assay: Induction of mitochondrial membrane potential depolarization in human HT-29 cells assessed as reduction in fluorescence intensity at 0.1 to 1 uM measured after 2 to 6 hrs by TMRE staining based analysis relative to control; type: functional; parameters: scale not given: the % may be the effect or the level left; settings: dose 0.1-1 µM, time 2-6 hrs
Outline: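 HT-29 cells (2,500/well) seeded the day before, exposed 2, 3 or 6 h at 0.1, 0.5 and 1 µM. CCCP 50 µM for 20 min served as depolarization control. TMRE added at 200 nM final for 20 min at 37 °C, fluorescence read by microplate, relative to untreated cells. 3–8 replicate wells per condition.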

HT-29 [14] = assay: Cytotoxicity against human HT-29 cells assessed as cell mortality at 0.1 to 1 uM incubated for 2 to 6 hrs by MTT assay; type: toxicity, cell-based; settings: ht-29, 1 µM, dose lower 0.1 µM, time lower 2 hrs, dose upper 1 µM, time upper 6 hrs
PC-3 = assay: Cytotoxicity against human PC-3 cells assessed as induction of cell death incubated for 72 hrs by MTS assay; type: functional; settings: read-out: LC50 (the source's name)
HT-29 [15] = assay: Cytotoxicity against human HT-29 cells assessed as reduction in viable cells incubated for 72 hrs by trypan blue staining based optical microscopic analysis relative to control; type: functional, cell-based; settings: HT-29, 72 h
Outline: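 HT-29 cells seeded at 30,000/well, treated 24 h later for 72 h. Cells washed with PBS, trypsinized, resuspended in medium and mixed 1:1 with trypan blue. Viable and dead cells counted by optical microscopy on a counting slide. Each condition analysed 3 times.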

MDA-MB-231 [16] = assay: Cytotoxicity against human MDA-MB-231 cells assessed as induction of cell death incubated for 72 hrs by MTT assay; type: functional; settings: read-out: LC50 (the source's name)
Outline: as §3

K562 = assay: Cytotoxicity against human K562 cells assessed as induction of cell death incubated for 72 hrs by MTT assay; type: functional; settings: read-out: LC50 (the source's name)
Outline: as §3

[17] = target: T1, Heat shock factor protein 1 (Homo sapiens) (UniProt Q00613); assay: Induction of HSF-1 degradation in human HT-29 cells at 0.5 uM incubated for 24 hrs by Western blot analysis; type: cell-based
T1 sequence (whole entry): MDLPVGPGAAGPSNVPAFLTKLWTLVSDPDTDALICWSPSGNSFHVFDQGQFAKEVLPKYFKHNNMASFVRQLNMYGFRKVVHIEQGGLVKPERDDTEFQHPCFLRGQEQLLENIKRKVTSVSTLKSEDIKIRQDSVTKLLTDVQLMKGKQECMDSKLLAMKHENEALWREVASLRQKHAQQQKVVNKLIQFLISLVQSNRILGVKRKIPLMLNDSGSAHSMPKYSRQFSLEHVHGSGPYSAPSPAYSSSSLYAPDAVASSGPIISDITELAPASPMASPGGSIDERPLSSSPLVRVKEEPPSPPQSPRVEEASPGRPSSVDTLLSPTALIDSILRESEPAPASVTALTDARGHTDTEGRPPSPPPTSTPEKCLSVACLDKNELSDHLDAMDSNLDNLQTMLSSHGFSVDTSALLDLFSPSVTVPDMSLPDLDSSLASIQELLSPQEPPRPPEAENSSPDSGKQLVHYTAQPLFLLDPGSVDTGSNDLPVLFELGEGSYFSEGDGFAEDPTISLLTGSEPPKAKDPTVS
Outline: as §2

SMILES	pIC50 (MDA-MB-231 [3])	GI50 (MDA-MB-231 [3])	CC50 (MDA-MB-231 [4])	EC (MDA-MB-231 [5])	also measured
Cn1c(=O)c(NC(=O)c2ccc(OCCCCCCCCCCOc3ccc(N(c4ccc(/C=C/c5cc[n+](C)cc5)cc4)c4ccc(/C=C/c5cc[n+](C)cc5)cc4)cc3)cc2)cc2cc(Br)ccc21.[I-].[I-]	–	–	–	–	Drug uptake [1]: Active; viability at 1 µM (HCT-116 [2]): 95%
Cn1c(=O)c(NC(=O)c2ccc(OCCCCCCCCCC[P+](c3ccccc3)(c3ccccc3)c3ccccc3)cc2)cc2ccccc21.[Br-]	7.31	0.026 µM	0.31 µM	0.092 µM	–
Cn1c(=O)c(NC(=O)c2ccc(OCCCCCCC[P+](c3ccccc3)(c3ccccc3)c3ccccc3)cc2)cc2cc(Br)ccc21.[Br-]	7.09	0.065 µM	0.49 µM	0.18 µM	–
Cn1c(=O)c(NC(=O)c2ccc(OCCCCC[P+](c3ccccc3)(c3ccccc3)c3ccccc3)cc2)cc2cc(Br)ccc21.[Br-]	7.06	0.083 µM	0.1 µM	0.093 µM	–
Cn1c(=O)c(NC(=O)c2ccc(OCCCCCCCCCC[P+](c3ccccc3)(c3ccccc3)c3ccccc3)cc2)cc2cc(Br)ccc21.[Br-]	8.10	0.008 µM	0.18 µM	0.037 µM	Activity (HT-29 [6]): Active; Activity (HT-29 [7]): <10%; CC50 (HCT-116 [8]): 0.036 µM; Activity (HT-29 [9]): Active; Activity (HT-29 [10]): Dde; Activity (HT-29 [11]): Dde; pIC50 (HT-29 [12]): > 7.00; Activity (HT-29 [13]): <=68%; Activity (HT-29 [14]): Non-Toxic; CC50 (PC-3): 0.3 µM; pIC50 (HT-29 [15]): > 7.00; CC50 (MDA-MB-231 [16]): 0.18 µM; CC50 (K562): 0.107 µM; viability at 1 µM (HCT-116 [2]): 11%; Activity [17]: Active
Cn1c(=O)c(NC(=O)c2ccc(O)cc2)cc2cc(Br)ccc21	5.15	5.79 µM	17.6 µM	10.97 µM	–
COc1ccc(C(=O)Nc2cc3cc(Br)ccc3n(C)c2=O)cc1	–	0.06 µM	0.38 µM	0.16 µM	CC50 (HCT-116 [8]): 7 µM; pIC50 (HT-29 [12]): < 4.70; Activity (HT-29 [13]): -30%; CC50 (PC-3): 10 µM; CC50 (MDA-MB-231 [16]): 2 µM; CC50 (K562): 48 µM
Cn1c(=O)c(NC(=O)c2ccc(OCCCC[P+](c3ccccc3)(c3ccccc3)c3ccccc3)cc2)cc2cc(Br)ccc21.[Br-]	7.09	0.076 µM	0.11 µM	0.091 µM	–
Cn1c(=O)c(NC(=O)c2ccc(OCCCCCCCCCCBr)cc2)cc2cc(Br)ccc21	5.15	–	–	–	–
Cn1c(=O)c(NC(=O)c2ccc(OCCCCCCCCCCCC[P+](c3ccccc3)(c3ccccc3)c3ccccc3)cc2)cc2cc(Br)ccc21.[Br-]	–	11 µM	17.9 µM	15.2 µM	–
Cn1c(=O)c(NC(=O)c2ccc(OCCC[P+](c3ccccc3)(c3ccccc3)c3ccccc3)cc2)cc2cc(Br)ccc21.[Br-]	–	0.06 µM	0.38 µM	0.16 µM	–
OCCCCCCCCCC[P+](c1ccccc1)(c1ccccc1)c1ccccc1.[Br-]	–	–	–	–	Activity (HT-29 [13]): <=35%
